The values that follow come from ChEMBL document CHEMBL1143881, “Sulfonamidolactam inhibitors of coagulation factor Xa” (Bioorg Med Chem Lett, 2008).

Structures are written as SMILES.

Chain of Coagulation factor X (P00742 41-179 limits assumed): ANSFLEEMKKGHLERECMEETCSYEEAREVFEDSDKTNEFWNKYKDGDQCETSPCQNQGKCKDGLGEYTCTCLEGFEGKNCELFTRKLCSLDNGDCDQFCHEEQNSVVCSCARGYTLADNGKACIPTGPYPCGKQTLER
Chain of Coagulation factor X (P00742 235-488 limits assumed): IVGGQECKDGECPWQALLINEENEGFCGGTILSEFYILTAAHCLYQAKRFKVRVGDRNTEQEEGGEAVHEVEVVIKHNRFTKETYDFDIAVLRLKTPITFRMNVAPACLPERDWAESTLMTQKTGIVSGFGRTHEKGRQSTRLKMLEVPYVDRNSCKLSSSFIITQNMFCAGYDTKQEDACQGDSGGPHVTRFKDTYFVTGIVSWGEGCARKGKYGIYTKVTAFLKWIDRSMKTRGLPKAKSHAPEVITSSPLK

The first assay addresses Coagulation factor X (Homo sapiens, UniProt P00742). As to the kind of experiment: Inhibition of human factor 10a. The essentials:
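Inhibition constant (Ki) measured against purified human factor Xa; each value is the average of two independent experiments (n = 2).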
A word on the Ki: it is the equilibrium dissociation constant of an inhibitor or competing ligand from its target. The low end stands for a stronger hold on the target, the high end for a looser hold on the target. In the case of `CS(=O)(=O)c1ccccc1-c1ccc(N2CCCC(NS(=O)(=O)c3ccc(Cl)cc3)C2=O)c(F)c1` (stereo unspecified), the inhibitory constant (Ki) came to 23 nM.
The same measure, in the same setting: the value for `CCc1ccc(S(=O)(=O)NC2CCCN(c3ccc(-c4ccccc4S(C)(=O)=O)cc3F)C2=O)cc1` (stereo unspecified) was 78 nM.
Turning to `CS(=O)(=O)c1ccccc1-c1ccc(N2CCCC(NS(=O)(=O)c3ccc(C#N)cc3)C2=O)c(F)c1` (stereo unspecified), the Ki was found to be 420 nM.
On the same count and under the same terms, the value for `COC(=O)CN(C1CCCN(c2ccc(-n3ccnc3C[N+](C)(C)CC(=O)OC)cc2F)C1=O)S(=O)(=O)c1ccc2cc(Cl)ccc2c1` (stereo unspecified) was 0.21 nM; that for `O=C1CCCCN1c1ccc(N2CCCC(NS(=O)(=O)c3ccc4cc(Cl)ccc4c3)C2=O)c(F)c1` (stereo unspecified) was 10 nM; that for `CS(=O)(=O)c1ccccc1-c1ccc(N2CCCC(NS(=O)(=O)c3ccc(Cl)s3)C2=O)c(F)c1` (stereo unspecified) was 5.3 nM.
Same read-out and setting: the value for `CS(=O)(=O)c1ccccc1-c1ccc(N2CCCC(NS(=O)(=O)c3ccc(F)cc3)C2=O)c(F)c1` (stereo unspecified) was 44.5 nM; that for `CS(=O)(=O)c1ccccc1-c1ccc(N2CCCC(N(CCCO)S(=O)(=O)c3ccc4cc(Cl)ccc4c3)C2=O)c(F)c1` (stereo unspecified) was 2.3 nM; that for `CS(=O)(=O)c1ccccc1-c1ccc(N2CCCC(NS(=O)(=O)c3cc(Cl)cc(Cl)c3)C2=O)c(F)c1` (stereo unspecified) was 730 nM.
With `CS(=O)(=O)c1ccccc1-c1ccc(N2CCCC(NS(=O)(=O)c3ccc(F)c(F)c3)C2=O)c(F)c1` (stereo unspecified), the Ki was 270 nM.
On the same count and under the same terms, the value for `CS(=O)(=O)c1ccccc1-c1ccc(N2CCCC(NS(=O)(=O)c3ccc(-c4ccon4)s3)C2=O)c(F)c1` (stereo unspecified) was 26 nM; that for `COc1ccc(NC2CCCN(c3ccc(-c4ccccc4S(C)(=O)=O)cc3F)C2=O)cc1` (stereo unspecified) was 450 nM.
Still for that read-out and setting: the value for `CS(=O)(=O)c1ccccc1-c1ccc(N2CCCC(NS(=O)(=O)c3ccc4cn[nH]c4c3)C2=O)c(F)c1` (stereo unspecified) was 19 nM.
Same read-out and setting: the value for `CS(=O)(=O)c1ccccc1-c1ccc(N2CCCC(NS(=O)(=O)c3cccnc3)C2=O)c(F)c1` (stereo unspecified) was 2600 nM; that for `NC(=O)CN(C1CCCN(c2ccc(-n3ccccc3=O)cc2)C1=O)S(=O)(=O)c1cc2ccc(Cl)nc2s1` (stereo unspecified) was 0.1 nM.
On to `O=C1C(NS(=O)(=O)c2ccc3cc(Cl)ccc3c2)CCCN1c1ccc(-n2ccccc2=O)cc1F` (stereo unspecified), for which the Ki was found to be 0.11 nM.
The same measure, in the same setting: the value for `COC(=O)CN(C1CCCN(c2ccc(-c3ccccc3S(C)(=O)=O)cc2F)C1=O)S(=O)(=O)c1ccc2cc(Cl)ccc2c1` (stereo unspecified) was 0.88 nM; that for `O=C(O)CN(C1CCCN(c2ccc(-n3ccccc3=O)cc2)C1=O)S(=O)(=O)c1cc2ccc(Cl)nc2s1` (stereo unspecified) was 0.13 nM; that for `CS(=O)(=O)c1ccccc1-c1ccc(N2CCCC(NS(=O)(=O)c3cc(Cl)ccc3Cl)C2=O)c(F)c1` (stereo unspecified) was 650 nM.
On the same count and under the same terms, the value for `COc1ccc(C(=O)NC2CCCN(c3ccc(-c4ccccc4S(C)(=O)=O)cc3F)C2=O)cc1` (stereo unspecified) was 560 nM.

Tested on in another assay: not listed separately
As to the kind of experiment: Selectivity for human factor 10a over thrombin.
On to `CS(=O)(=O)c1ccccc1-c1ccc(N2CCCC(NS(=O)(=O)c3ccc(Cl)cc3)C2=O)c(F)c1` (stereo unspecified), for which the Selectivity ratio was more than 1000.
Still for that read-out and setting: then `CCc1ccc(S(=O)(=O)NC2CCCN(c3ccc(-c4ccccc4S(C)(=O)=O)cc3F)C2=O)cc1` (stereo unspecified), with more than 1000.
The same measure, in the same setting: the value for `CS(=O)(=O)c1ccccc1-c1ccc(N2CCCC(NS(=O)(=O)c3ccc(C#N)cc3)C2=O)c(F)c1` (stereo unspecified) was more than 1000; that for `COC(=O)CN(C1CCCN(c2ccc(-n3ccnc3C[N+](C)(C)CC(=O)OC)cc2F)C1=O)S(=O)(=O)c1ccc2cc(Cl)ccc2c1` (stereo unspecified) was more than 1000; that for `O=C1CCCCN1c1ccc(N2CCCC(NS(=O)(=O)c3ccc4cc(Cl)ccc4c3)C2=O)c(F)c1` (stereo unspecified) was more than 1000.
The same measure, in the same setting: then `CS(=O)(=O)c1ccccc1-c1ccc(N2CCCC(NS(=O)(=O)c3ccc(Cl)s3)C2=O)c(F)c1` (stereo unspecified), with more than 1000.
For `CS(=O)(=O)c1ccccc1-c1ccc(N2CCCC(NS(=O)(=O)c3ccc(F)cc3)C2=O)c(F)c1` (stereo unspecified), the Selectivity ratio is more than 1000.
Still for that read-out and setting: then `CS(=O)(=O)c1ccccc1-c1ccc(N2CCCC(N(CCCO)S(=O)(=O)c3ccc4cc(Cl)ccc4c3)C2=O)c(F)c1` (stereo unspecified), with more than 1000; and `CS(=O)(=O)c1ccccc1-c1ccc(N2CCCC(NS(=O)(=O)c3cc(Cl)cc(Cl)c3)C2=O)c(F)c1` (stereo unspecified), with more than 1000; and `CS(=O)(=O)c1ccccc1-c1ccc(N2CCCC(NS(=O)(=O)c3ccc(F)c(F)c3)C2=O)c(F)c1` (stereo unspecified), with more than 1000.
In the case of `CS(=O)(=O)c1ccccc1-c1ccc(N2CCCC(NS(=O)(=O)c3ccc(-c4ccon4)s3)C2=O)c(F)c1` (stereo unspecified), the Selectivity ratio is more than 1000.
In the case of `COc1ccc(NC2CCCN(c3ccc(-c4ccccc4S(C)(=O)=O)cc3F)C2=O)cc1` (stereo unspecified), the Selectivity ratio was more than 1000.
The same measure, in the same setting: then `CS(=O)(=O)c1ccccc1-c1ccc(N2CCCC(NS(=O)(=O)c3ccc4cn[nH]c4c3)C2=O)c(F)c1` (stereo unspecified), with more than 1000.
The same measure, in the same setting: then `CS(=O)(=O)c1ccccc1-c1ccc(N2CCCC(NS(=O)(=O)c3cccnc3)C2=O)c(F)c1` (stereo unspecified), with more than 1000.
Consider `NC(=O)CN(C1CCCN(c2ccc(-n3ccccc3=O)cc2)C1=O)S(=O)(=O)c1cc2ccc(Cl)nc2s1` (stereo unspecified), for which the Selectivity ratio is more than 1000.
For the compound `O=C1C(NS(=O)(=O)c2ccc3cc(Cl)ccc3c2)CCCN1c1ccc(-n2ccccc2=O)cc1F` (stereo unspecified), the Selectivity ratio is more than 1000.
Still for that read-out and setting: the value for `COC(=O)CN(C1CCCN(c2ccc(-c3ccccc3S(C)(=O)=O)cc2F)C1=O)S(=O)(=O)c1ccc2cc(Cl)ccc2c1` (stereo unspecified) was more than 1000; that for `O=C(O)CN(C1CCCN(c2ccc(-n3ccccc3=O)cc2)C1=O)S(=O)(=O)c1cc2ccc(Cl)nc2s1` (stereo unspecified) was more than 1000; that for `CS(=O)(=O)c1ccccc1-c1ccc(N2CCCC(NS(=O)(=O)c3cc(Cl)ccc3Cl)C2=O)c(F)c1` (stereo unspecified) was more than 1000.
On the same count and under the same terms, then `COc1ccc(C(=O)NC2CCCN(c3ccc(-c4ccccc4S(C)(=O)=O)cc3F)C2=O)cc1` (stereo unspecified), with more than 1000.

Tested on in a further assay: not listed separately
As to the kind of experiment: Selectivity for human factor 10a over trypsin.
For `CS(=O)(=O)c1ccccc1-c1ccc(N2CCCC(NS(=O)(=O)c3ccc(Cl)cc3)C2=O)c(F)c1` (stereo unspecified), the Selectivity ratio is more than 1000.
On the same count and under the same terms, the value for `CCc1ccc(S(=O)(=O)NC2CCCN(c3ccc(-c4ccccc4S(C)(=O)=O)cc3F)C2=O)cc1` (stereo unspecified) was more than 1000; that for `CS(=O)(=O)c1ccccc1-c1ccc(N2CCCC(NS(=O)(=O)c3ccc(C#N)cc3)C2=O)c(F)c1` (stereo unspecified) was more than 1000.
For `COC(=O)CN(C1CCCN(c2ccc(-n3ccnc3C[N+](C)(C)CC(=O)OC)cc2F)C1=O)S(=O)(=O)c1ccc2cc(Cl)ccc2c1` (stereo unspecified), the Selectivity ratio is more than 1000.
On the same count and under the same terms, then `O=C1CCCCN1c1ccc(N2CCCC(NS(=O)(=O)c3ccc4cc(Cl)ccc4c3)C2=O)c(F)c1` (stereo unspecified), with more than 1000; and `CS(=O)(=O)c1ccccc1-c1ccc(N2CCCC(NS(=O)(=O)c3ccc(Cl)s3)C2=O)c(F)c1` (stereo unspecified), with more than 1000.
Regarding `CS(=O)(=O)c1ccccc1-c1ccc(N2CCCC(NS(=O)(=O)c3ccc(F)cc3)C2=O)c(F)c1` (stereo unspecified), the Selectivity ratio was more than 1000.
Still for that read-out and setting: the value for `CS(=O)(=O)c1ccccc1-c1ccc(N2CCCC(N(CCCO)S(=O)(=O)c3ccc4cc(Cl)ccc4c3)C2=O)c(F)c1` (stereo unspecified) was more than 1000; that for `CS(=O)(=O)c1ccccc1-c1ccc(N2CCCC(NS(=O)(=O)c3cc(Cl)cc(Cl)c3)C2=O)c(F)c1` (stereo unspecified) was more than 1000; that for `CS(=O)(=O)c1ccccc1-c1ccc(N2CCCC(NS(=O)(=O)c3ccc(F)c(F)c3)C2=O)c(F)c1` (stereo unspecified) was more than 1000.
On the same count and under the same terms, the value for `CS(=O)(=O)c1ccccc1-c1ccc(N2CCCC(NS(=O)(=O)c3ccc(-c4ccon4)s3)C2=O)c(F)c1` (stereo unspecified) was more than 1000; that for `COc1ccc(NC2CCCN(c3ccc(-c4ccccc4S(C)(=O)=O)cc3F)C2=O)cc1` (stereo unspecified) was more than 1000.
On the same count and under the same terms, the value for `CS(=O)(=O)c1ccccc1-c1ccc(N2CCCC(NS(=O)(=O)c3ccc4cn[nH]c4c3)C2=O)c(F)c1` (stereo unspecified) was more than 1000; that for `CS(=O)(=O)c1ccccc1-c1ccc(N2CCCC(NS(=O)(=O)c3cccnc3)C2=O)c(F)c1` (stereo unspecified) was more than 1000.
In the case of `NC(=O)CN(C1CCCN(c2ccc(-n3ccccc3=O)cc2)C1=O)S(=O)(=O)c1cc2ccc(Cl)nc2s1` (stereo unspecified), the Selectivity ratio was more than 1000.
In the case of `O=C1C(NS(=O)(=O)c2ccc3cc(Cl)ccc3c2)CCCN1c1ccc(-n2ccccc2=O)cc1F` (stereo unspecified), the Selectivity ratio is more than 1000.
The same measure, in the same setting: the value for `COC(=O)CN(C1CCCN(c2ccc(-c3ccccc3S(C)(=O)=O)cc2F)C1=O)S(=O)(=O)c1ccc2cc(Cl)ccc2c1` (stereo unspecified) was more than 1000.
On the same count and under the same terms, the value for `O=C(O)CN(C1CCCN(c2ccc(-n3ccccc3=O)cc2)C1=O)S(=O)(=O)c1cc2ccc(Cl)nc2s1` (stereo unspecified) was more than 1000; that for `CS(=O)(=O)c1ccccc1-c1ccc(N2CCCC(NS(=O)(=O)c3cc(Cl)ccc3Cl)C2=O)c(F)c1` (stereo unspecified) was more than 1000.
Turning to `COc1ccc(C(=O)NC2CCCN(c3ccc(-c4ccccc4S(C)(=O)=O)cc3F)C2=O)cc1` (stereo unspecified), the Selectivity ratio was more than 1000.

Another assay deals with Plasma. As to the kind of experiment: Anticoagulant efficacy in human citreated plasma assessed as concentration required to double prothrombin time. The assay is classed as functional.
For `COC(=O)CN(C1CCCN(c2ccc(-n3ccnc3C[N+](C)(C)CC(=O)OC)cc2F)C1=O)S(=O)(=O)c1ccc2cc(Cl)ccc2c1` (stereo unspecified), the PT worked out at 12 µM.
Still for that read-out and setting: then `CS(=O)(=O)c1ccccc1-c1ccc(N2CCCC(N(CCCO)S(=O)(=O)c3ccc4cc(Cl)ccc4c3)C2=O)c(F)c1` (stereo unspecified), with 208 µM.
On the same count and under the same terms, then `NC(=O)CN(C1CCCN(c2ccc(-n3ccccc3=O)cc2)C1=O)S(=O)(=O)c1cc2ccc(Cl)nc2s1` (stereo unspecified), with 4.8 µM.
Consider `O=C1C(NS(=O)(=O)c2ccc3cc(Cl)ccc3c2)CCCN1c1ccc(-n2ccccc2=O)cc1F` (stereo unspecified), for which the PT came out at 35 µM.
Still for that read-out and setting: then `COC(=O)CN(C1CCCN(c2ccc(-c3ccccc3S(C)(=O)=O)cc2F)C1=O)S(=O)(=O)c1ccc2cc(Cl)ccc2c1` (stereo unspecified), with 89 µM; and `O=C(O)CN(C1CCCN(c2ccc(-n3ccccc3=O)cc2)C1=O)S(=O)(=O)c1cc2ccc(Cl)nc2s1` (stereo unspecified), with 16 µM.
